Legend:
Format in all cases: functional
Fusarium oxysporum [1] = assay: Fungitoxicity against Fusarium oxysporum assessed as inhibition of mycelia growth at 28 +/- 1 degC at 10 ug/mL for 96 hr by poisoned food technique
Procedure, shortened: (§1)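 Poisoned food technique in Czapek's agar dishes, with test compound incorporated at 10, 100 or 1000 μg/mL. Fungus inoculated at the dish centre and incubated 96 h at 28 ± 1 °C. Percent inhibition = 100 × (mean hyphal diameter in control − mean hyphal diameter in test) / mean hyphal diameter in control. Three replicate assays per treatment and six replicate controls. Griseofulvin and Dithane M-45 served as standards.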

Fusarium oxysporum [2] = assay: Fungitoxicity against Fusarium oxysporum assessed as inhibition of mycelia growth at 28 +/- 1 degC at 1000 ug/mL for 96 hr by poisoned food technique; procedure, shortened: as §1
Penicillium citrinum [3] = assay: Fungitoxicity against Penicillium citrinum assessed as inhibition of mycelia growth at 28 +/- 1 degC at 10 ug/mL for 96 hr by poisoned food technique; procedure, shortened: as §1
Penicillium citrinum [4] = assay: Fungitoxicity against Penicillium citrinum assessed as inhibition of mycelia growth at 28 +/- 1 degC at 100 ug/mL for 96 hr by poisoned food technique; procedure, shortened: as §1
Penicillium citrinum [5] = assay: Fungitoxicity against Penicillium citrinum assessed as inhibition of mycelia growth at 28 +/- 1 degC at 1000 ug/mL for 96 hr by poisoned food technique; procedure, shortened: as §1
Fusarium oxysporum [6] = assay: Fungitoxicity against Fusarium oxysporum assessed as inhibition of mycelia growth at 28 +/- 1 degC at 100 ug/mL for 96 hr by poisoned food technique; procedure, shortened: as §1

SMILES | inhibition at 10 µg/mL (Fusarium oxysporum [1]) [%] | inhibition at 1000 µg/mL (Fusarium oxysporum [2]) [%] | inhibition at 10 µg/mL (Penicillium citrinum [3]) [%] | inhibition at 100 µg/mL (Penicillium citrinum [4]) [%] | inhibition at 1000 µg/mL (Penicillium citrinum [5]) [%] | inhibition at 100 µg/mL (Fusarium oxysporum [6]) [%]
O=[Se](=O)(c1ccccc1)c1ncn([C@@H]2O[C@H](CO)[C@@H](O)[C@H]2O)n1 | 50 | 82 | 35 | 42 | 89 | 65
CC(=O)OC[C@H]1O[C@@H](n2cnc([Se](=O)(=O)c3ccc(C)cc3)n2)C[C@@H]1OC(C)=O | 26 | 45 | 17 | 31 | 42 | 35
CC(=O)OC[C@H]1O[C@@H](n2cnc([Se](=O)(=O)c3ccc(Cl)cc3)n2)C[C@@H]1OC(C)=O | 15 | 54 | 16 | 35 | 51 | 26
CC(=O)OC[C@H]1O[C@@H](n2cnc([Se](=O)(=O)c3ccc([N+](=O)[O-])cc3)n2)C[C@@H]1OC(C)=O | 16 | 54 | 18 | 34 | 51 | 28
COc1ccc([Se](=O)(=O)c2ncn([C@@H]3O[C@H](CO)[C@@H](O)[C@H]3O)n2)cc1 | 55 | 100 | 39 | 49 | 99 | 68
Cc1ccc([Se](=O)(=O)c2ncn([C@@H]3O[C@H](CO)[C@@H](O)[C@H]3O)n2)cc1 | 62 | 88 | 69 | 78 | 80 | 80
O=[Se](=O)(c1ccc(Cl)cc1)c1ncn([C@@H]2O[C@H](CO)[C@@H](O)[C@H]2O)n1 | 44 | 100 | 36 | 65 | 97 | 72
O=[N+]([O-])c1ccc([Se](=O)(=O)c2ncn([C@@H]3O[C@H](CO)[C@@H](O)[C@H]3O)n2)cc1 | 35 | 81 | 37 | 59 | 86 | 48
O=[Se](=O)(c1ccccc1)c1ncn([C@H]2C[C@H](O)[C@@H](CO)O2)n1 | 33 | 77 | 65 | 74 | 81 | 42
COc1ccc([Se](=O)(=O)c2ncn([C@H]3C[C@H](O)[C@@H](CO)O3)n2)cc1 | 65 | 91 | 42 | 48 | 76 | 76
Cc1ccc([Se](=O)(=O)c2ncn([C@H]3C[C@H](O)[C@@H](CO)O3)n2)cc1 | 61 | 81 | 67 | 74 | 80 | 75
O=[Se](=O)(c1ccc(Cl)cc1)c1ncn([C@H]2C[C@H](O)[C@@H](CO)O2)n1 | 32 | 81 | 31 | 65 | 75 | 56
O=[N+]([O-])c1ccc([Se](=O)(=O)c2ncn([C@H]3C[C@H](O)[C@@H](CO)O3)n2)cc1 | 41 | 82 | 33 | 63 | 87 | 60
CC(=O)OC[C@H]1O[C@@H](n2cnc([Se](=O)(=O)c3ccccc3)n2)[C@H](OC(C)=O)[C@@H]1OC(C)=O | 15 | 41 | 12 | 30 | 38 | 32
COc1ccc([Se](=O)(=O)c2ncn([C@@H]3O[C@H](COC(C)=O)[C@@H](OC(C)=O)[C@H]3OC(C)=O)n2)cc1 | 16 | 53 | 17 | 32 | 47 | 44
CC(=O)OC[C@H]1O[C@@H](n2cnc([Se](=O)(=O)c3ccc(C)cc3)n2)[C@H](OC(C)=O)[C@@H]1OC(C)=O | 17 | 52 | 21 | 42 | 51 | 37
CC(=O)OC[C@H]1O[C@@H](n2cnc([Se](=O)(=O)c3ccc(Cl)cc3)n2)[C@H](OC(C)=O)[C@@H]1OC(C)=O | 14 | 55 | 22 | 39 | 53 | 29
CC(=O)OC[C@H]1O[C@@H](n2cnc([Se](=O)(=O)c3ccc([N+](=O)[O-])cc3)n2)[C@H](OC(C)=O)[C@@H]1OC(C)=O | 30 | 65 | 24 | 41 | 62 | 55
CC(=O)OC[C@H]1O[C@@H](n2cnc([Se](=O)(=O)c3ccccc3)n2)C[C@@H]1OC(C)=O | 25 | 45 | 23 | 32 | 42 | 33
COc1ccc([Se](=O)(=O)c2ncn([C@H]3C[C@H](OC(C)=O)[C@@H](COC(C)=O)O3)n2)cc1 | 17 | 65 | 24 | 35 | 64 | 25
COC1=CC(=O)C[C@@H](C)[C@]12Oc1c(Cl)c(OC)cc(OC)c1C2=O [GRISEOFULVIN] | 91 | 100 | 90 | 94 | 100 | 95
